Results on six molecules are retold here after publication PMC6243397 (ACS Chemical Biology, 2018).

Data set [1] in a line: Mouse liver microsome stability assay. It is filed as in vitro ADME. Conditions: percentage remaining relative to t0. Background: Microsomes from liver hold many membrane-bound enzymes, among them those of drug oxidation.
Data set [2] can be described thus: Stability control without microsomes. Conditions: microsomes replaced with PBS, percentage remaining relative to t0. The data set is classed as physicochemical.
For another data set, the system named is U87 cells. Kind of data set: O6-methyldeoxyguanosine quantitation. It is filed as cell-based, human. Conditions: 100 or 1000 μM, 8 h. In short, it runs like this:
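U87 cells were treated with 100 or 1000 μM test compound for 8 h. Genomic DNA was isolated, quantified and hydrolysed to deoxyribonucleosides. O6-methyldeoxyguanosine was quantitated by LC-MS/MS and expressed per 10 μg DNA.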

The test system of another data set is human GBM cell lines. Kind of data set: Panel of human GBM cell lines, viability. It is filed as cell-based.
A short description of data set [3]: Assessment of hematological toxicity. It is filed as in vivo, mouse. Conditions: single IV dose 125 mg/kg, 7 days post-treatment. In outline: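 Mice received a single IV dose of 125 mg/kg test compound. Whole blood was collected 7 days post-dose and a complete blood count run per mouse (total WBC, lymphocytes, neutrophils). Four mice per cohort; error is SEM. Groups were compared with control by two-tailed two-sample Student's t test assuming equal variance.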

For data set [4] the following is noted: cited from earlier work.
Data set [5] can be described thus: in vivo blood-brain barrier permeability. Conditions: CD-1 IGS, mouse, brain and serum, iv, 25 mg/kg.
Data set [6] can be described thus: Hydrolytic stability in PBS. It is filed as physicochemical. The settings on record: pH 7.4, t1/2 in PBS, PBS pH 7.4, 37 °C.

Read-outs that look alike come from different tables or passages of the source.

With `Cn1nnc2c(Cl)ncn2c1=O` [Compound 19], the “stability (2 h, microsomes)” value in data set [1] was 91 ± 3%. Further, the “stability (2 h, no microsomes)” value in data set [2] is reported as 91 ± 1%.
As to `Cn1nnc2c(-c3ccccc3)ncn2c1=O` [Compound 23], the “stability (2 h, microsomes)” value in data set [1] is reported as 44 ± 2%. Also, the “stability (2 h, no microsomes)” value in data set [2] was determined as 103 ± 5%.
For `CCN(CC)C(=O)c1ncn2c(=O)n(C)nnc12` [Compound 6] the same measures were 81 ± 1% and 95 ± 2%.
Consider `Cn1nnc2c(C(N)=O)ncn2c1=O` [TMZ, temozolomide], for which the “concentration of O6-methylated deoxyguanosine” value in the data set on U87 cells is on record as “Dose dependent increases”. The “stability (2 h, microsomes)” value in data set [1] is given as 87 ± 6%. Besides, the “stability (2 h, no microsomes)” value in data set [2] is on record as 86 ± 4%. The figures for the IC50 in the data set with human GBM cell lines (read-out: IC50 in cell lines with negligible MGMT expression) and in the data set on human GBM cell lines (read-out: IC50 in cell lines with significant MGMT expression) were no more than 50 µM and greater than 300 µM, respectively. In addition, the “myelosuppression / white blood cell count” value in data set [3] is reported as “white blood cell (WBC) depletion relative to control mice”. Also, the half-life in humans in data set [4] (humans) is roughly 2 h. For the same molecule, in data set [4] (in vivo and in aqueous solutions in vitro), the “half-life in vivo and in aqueous solutions in vitro” value was roughly 2 h. In addition, in data set [5], the partition ratio (Kp) at 5 min turned out to be 0.23 ± 0.03.
As to `Cc1ncn2c(=O)n(C)nnc12` [Compound 14], the half-life in data set [6] is 40 h.
Regarding `CCCCN(CCCC)C(=O)c1ncn2c(=O)n(C)nnc12` [Compound 7], the “stability (2 h, microsomes)” value in data set [1] is given as 1 ± 1%. For the same molecule, the “stability (2 h, no microsomes)” value in data set [2] stood at 98 ± 3%.

The IC50 is the concentration needed to halve the response being measured. What is called Kp is the ratio of the level in a tissue or fluid to that in plasma or blood. The term half-life denotes how long it takes for the measured level to halve. A higher half-life goes with slow decline.
